We go through 17 compounds from PubChem BioAssay.

Values without a mark were called inactive. Records with an inconclusive call do not appear. The source made the active and inactive calls.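 Rule for the calls, unless noted: active = viability increase at or above a cutoff of the median across tested compounds plus 3 SD (cut at about 8.5% in these data, passing the limit was not always enough); inconclusive = some gains above the cutoff, reason not given; inactive = the rest.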

One may read the viability as a read-out of living cells in per cent, often relative to untreated cells. One may read the inhibition as the change of the read-out against control, counted positive when it falls.

A short description of assay [1]: OD615 S. cerevisiae growth inhibition, permissive medium, pilot counter-assay, permissive growth control for S. cerevisiae lifespan shortening project (AID 705;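 active = growth inhibition above 25% in both replicates, a cutoff set 3 SD above the mean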). Conditions: OD615, 24 h, at 10 µM, stronger effect = higher value. The method in brief: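 Material: engineered DeaD yeast; Compound: one dose 10 µM, DMSO 0.25% final; Detection: absorbance (optical density) at 615 nm; Buffer or medium: permissive raffinose/galactose medium; Timing: 24 h exposure, 30 °C.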

The nature of assay [2]: Restrictive medium S. cerevisiae growth inhibition, OD615, pilot screen of yeast lifespan reduction project, restrictive growth control (AID 706;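 active = growth inhibition above a set limit, 3 SD over mean compound inhibition, in both replicates, cut at about 43% in these data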;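 note: modified DeaD lifespan yeast strain shifted to restrictive glucose medium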). Conditions: OD615, 48 h, at 10 µM, stronger effect = higher value. The method in brief:
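Buffer or medium: restrictive glucose medium (CSMM-D); test system: modified S. cerevisiae; doses: single dose of 10 µM compound final, 0.25% DMSO; schedule: 48 h compound exposure at 30 °C; detection: absorbance (optical density) measured at 615 nm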

Assay [3] is described as follows: viability gain of MRP-1-high H69AR cells under doxorubicin, pilot screen, MRP-1 activator project, CellTiter-Glo, duplicate (AID 807).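 Note: compound pretreatment 18-22 h then 72 h combined with doxorubicin; 0% = doxorubicin alone and 100% = vehicle without doxorubicin.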 The note with it: H69AR viability with doxorubicin, CellTiter-Glo luminescence; at 10 µM; stronger effect = higher value. For orientation: Cellular ATP, detected with luciferase, serves as a proxy for viable cell number.
The nature of assay [4]: growth suppression of beta-catenin knockout HCT116, pilot screen, human colon tumor cells (AID 823;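 active = cell viability at or below a set limit in both duplicate runs, the limit being the all-compound median minus 4 SD, cut at about 23% in these data, passing the limit was not always enough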;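 note: 0% = wells killed by 20 µM Hyamine and 100% = untreated DMSO cell wells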). Conditions: CellTiter-Glo, 60 h, at 10 µM, stronger effect = lower value.
A short description of assay [5]: growth suppression of PTEN-deleted HCT116, pilot screen, cell-based, HCT116 clonal line, CellTiter-Glo (AID 824;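 active = viability at or below 27.92% in each of two runs, the all-compound median minus 4 SD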;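 note: 0% = 20 µM Hyamine control and 100% = vehicle cell control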). Conditions: 60 h, at 10 µM, stronger effect = lower value.
A short description of assay [6]: inhibitors of the yeast RAM network, pilot screen, dse1pr::URA3 reporter, 5-FOA selection (AID 869;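 active = inhibition over a set limit, the all-compound mean plus 3 SD, in both replicate runs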;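 note: 0% = DMSO wells with no growth and 100% = 10 µM 1-NA-PP1 with full growth; RAM network block rescues cells from 5-FOA so hits raise OD615 growth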). Conditions: S. cerevisiae dse1pr::URA3 5-FOA growth, OD615, 2 d; at 10 µM; stronger effect = higher value; strain carries analog-sensitive mutant Cbk1 kinase.
Assay [7] can be described thus: RAM signaling pathway blockade in yeast – S. cerevisiae, Pdr1DBD-CYC8 efflux-inhibited sensitized strain, primary screen (AID 1298;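 active = RAM network inhibition above 8.4% in each of two replicates, 3 SD over the compound average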;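 note: 0% = DMSO untreated cells without growth and 100% = 10 µM 1-NA-PP1 full growth; higher means more yeast growth rescued from 5-FOA killing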). Conditions: S. cerevisiae cbk1-as DSE1-URA3 strain, 5-FOA growth OD615, 2 d; at 50 µM; stronger effect = higher value.

Regarding `Cc1ccc(NC(=O)CN(c2cc(C)cc(C)c2)S(=O)(=O)c2c(C)noc2C)nc1`, the growth inhibition is -8.61% in assay [1] and -7.12% in assay [2]. Further, in assay [3], the viability increase is -3.03%. In addition, the viability in assay [4] is 69.4%; in assay [5], 70.6%. Also, in assay [6], the inhibition was 0.895%. Besides, the RAM network inhibition in assay [7] is 7.84%.
Regarding `CCOC(=O)c1ccc(Nc2nnc(C(C)(C)C)c(=O)[nH]2)cc1`, the growth inhibition is -18.6% in assay [1] and -21.9% in assay [2]. Further, in assay [3], the viability increase is -7.93%. The viability is 49.6% in assay [4] and 43.7% in assay [5]. The inhibition in assay [6] was 0.35%. For the same compound, the RAM network inhibition in assay [7] was 2.06%.
Consider `COc1cccc(-n2c(=O)[nH]cc(C(=O)Nc3ccc(NC(C)=O)cc3)c2=O)c1`, for which the values for the growth inhibition in assay [1] and in assay [2] were -13.3% and 4%, respectively. For the same compound, in assay [3], the viability increase was 0.63%. Also, the viability in assay [4] is 106%; in assay [5], 96.6%. For the same compound, in assay [6], the inhibition is 3.3%. Further, the RAM network inhibition in assay [7] is 4.32%.
Regarding `COc1ccc(-n2c(Cc3cc(=O)[nH]c(=O)[nH]3)nnc2SCC(=O)Nc2ccccc2)cc1`, the growth inhibition was 5.82% in assay [1] and 3.9% in assay [2]. In addition, in assay [3], the viability increase is 0.25%. In addition, the figures for the viability in assay [4] and in assay [5] were 105% and 98.7%, respectively. The inhibition in assay [6] is 0.48%. Moreover, the RAM network inhibition in assay [7] was 2.13%.
Take `Cc1ccc(Cl)cc1N1CCN(C(=O)CCC(=O)O)CC1`: the growth inhibition in assay [1] is -10.9%; in assay [2], -29.2%. Besides, the viability increase in assay [3] was -1.08%. Also, the figures for the viability in assay [4] and in assay [5] were 95.6% and 91.3%, respectively. In addition, the inhibition in assay [6] was 1.51%. Also, the RAM network inhibition in assay [7] is 2.18%.
As for `CC1CCCCC1NS(=O)(=O)c1ccc(S(=O)(=O)N2CCN(CCC#N)CC2)cc1` (centres undefined), the growth inhibition in assay [1] is -0.665%; in assay [2] it was -2.72%. The viability increase in assay [3] was -2.84%. Besides, the results for the viability in assay [4] and in assay [5] were 86.2% and 87.8%, respectively. In addition, the inhibition in assay [6] is 0.54%. For the same compound, the RAM network inhibition in assay [7] is 3.44%.
As for `CC1CCCC(C)N1CCCNC(=O)c1cc2c(=O)n(C)c3ccccc3c2n1C` (centres undefined), the growth inhibition in assay [1] was -11.5%; in assay [2], -10.6%. Also, the viability increase in assay [3] was -6.03%. Further, the values for the viability in assay [4] and in assay [5] were 68.9% and 71.5%, respectively. The inhibition in assay [6] is -0.625%. In addition, the RAM network inhibition in assay [7] was 2.26%.
Consider `O=C(COC(=O)c1ccco1)Nc1ccc(Br)cc1`, for which the growth inhibition in assay [1] was -15.4%; in assay [2] it was -14.3%. Moreover, the viability increase in assay [3] was -1.81%. Also, the viability in assay [4] is 93.5%; in assay [5], 99.3%. Further, the inhibition in assay [6] is 1.45%. Besides, the RAM network inhibition in assay [7] was 2.21%.
Take `COc1ccc(-c2nc(Cn3c(SCc4cccc(F)c4)nc4ccncc43)c(C)o2)cc1OC`: the growth inhibition was 4.55% in assay [1] and 30.2% in assay [2]. Further, the viability increase in assay [3] is -3.1%. The figures for the viability in assay [4] and in assay [5] were 69.9% and 60.1%, respectively. In addition, the inhibition in assay [6] is 1%. Besides, the RAM network inhibition in assay [7] is 3.81%.
Turning to `CCOC(=O)C1=C(C)NC(=O)NC1c1cn(-c2ccccc2)nc1-c1cccs1` (centres undefined), the growth inhibition in assay [1] was -10.2%; in assay [2], -0.16%. In assay [3], the viability increase is -0.43%. Also, the values for the viability in assay [4] and in assay [5] were 75.2% and 72.2%, respectively. In addition, in assay [6], the inhibition was 1.46%. For the same compound, the RAM network inhibition in assay [7] is 3.87%.
`Cc1ccc(S(=O)(=O)Cc2ccc(C(=O)N3CCN(c4ccc(F)cc4)CC3)o2)cc1`: the values for the growth inhibition in assay [1] and in assay [2] were -9.22% and -15.2%, respectively. Also, the viability increase in assay [3] is -6.28%. Also, the viability was 33% in assay [4] and 23.3% (active) in assay [5]. In assay [6], the inhibition was 0.575%. Also, the RAM network inhibition in assay [7] is 4.81%.
Regarding `O=C1c2ccccc2C(Nc2cccnc2)N1Cc1ccc2c(c1)OCO2` (centres undefined), the growth inhibition in assay [1] is 7.46%; in assay [2] it was 3.33%. In assay [3], the viability increase was -2.21%. Also, the viability was 94.1% in assay [4] and 104% in assay [5]. Besides, the inhibition in assay [6] is 0.205%. Moreover, in assay [7], the RAM network inhibition was 1.74%.
Turning to `COc1ccc(/C(N)=C/C(=O)C(C)(C)C)cc1`, the growth inhibition in assay [1] was -14.2%; in assay [2] it was -11.6%. For the same compound, the viability increase in assay [3] was 0.55%. Also, the figures for the viability in assay [4] and in assay [5] were 96.1% and 98.2%, respectively. The inhibition in assay [6] is 2.5%. The RAM network inhibition in assay [7] is 4.84%.
Consider `COc1ccc(C(C#N)Nc2ccccc2OC)cc1` (centres undefined), for which the growth inhibition in assay [1] was -7.99%; in assay [2] it was -12.7%. Further, the viability increase in assay [3] was -2.75%. Further, the viability is 80.9% in assay [4] and 96% in assay [5]. Further, the inhibition in assay [6] was 0.35%. The RAM network inhibition in assay [7] was 2.51%.
On to `Cc1ccc(CCN2C(=O)CCC2(C)C(=O)NC2CCCC2)cc1` (centres undefined), for which the growth inhibition in assay [1] is -7.04%; in assay [2], -1.27%. In assay [3], the viability increase was -4.22%. For the same compound, the viability was 97.5% in assay [4] and 100% in assay [5]. For the same compound, in assay [6], the inhibition was 1.19%. For the same compound, in assay [7], the RAM network inhibition is 5.93%.
As to `COC(=O)C1C(=O)c2c([nH]c(C(=O)OC3CCCC3C)c2C)CC1C` (centres undefined), the values for the growth inhibition in assay [1] and in assay [2] were -4.87% and -2.27%, respectively. In assay [3], the viability increase was 3.21%. Moreover, the viability in assay [4] is 81.2%; in assay [5], 72.7%. For the same compound, the inhibition in assay [6] is 2.68%. Further, the RAM network inhibition in assay [7] was 3.76%.
In the case of `CCC1(C)C2(C#N)C(N)=NC(OC)(OC)C12C#N` (centres undefined), the growth inhibition is -5.98% in assay [1] and -10.1% in assay [2]. Moreover, in assay [3], the viability increase is -0.83%. In addition, the viability is 106% in assay [4] and 99.3% in assay [5]. The inhibition in assay [6] was 1.41%. Also, the RAM network inhibition in assay [7] is 2.07%.
